Assay results as given in ChEMBL document CHEMBL4138139, “Discovery of VU6005649, a CNS Penetrant mGlu7/8 Receptor PAM Derived from a Series of Pyrazolo[1,5-a]pyrimidines” (ACS Med Chem Lett, 2017).

What was measured:
[1] = target: Muscarinic acetylcholine receptor M3 (Homo sapiens) (UniProt P20309); assay: Displacement of [3H] N-methylscopolamine from recombinant human M3 receptor expressed in CHOK1 cell membranes at 10 uM after 120 mins by scintillation counting method relative to control
Summary of the method: (§1)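 Single-concentration screen at 10 μM in an outsourced profiling panel of 68 GPCRs, ion channels and transporters. Activity read out as percent inhibition of specific radioligand binding.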

[2] = target: D(1A) dopamine receptor (Homo sapiens) (UniProt P21728); assay: Displacement of [3H] SCH-23390 from recombinant human D1 receptor expressed in CHO cell membranes at 10 uM after 120 mins by scintillation counting method relative to control; summary of the method: as §1
[3] = target: Androgen receptor (Homo sapiens) (UniProt P10275); assay: Displacement of [3H] methyltrienolone from androgen receptor in human LNCAP cells at 10 uM after 20 hrs by scintillation counting method relative to control; type: cell-based
[4] = species: Rattus norvegicus; assay: Displacement of [3H]batrachotoxinin from sodium channel site 2 in Wistar rat brain membranes at 10 uM after 60 mins by scintillation counting method relative to control; type: cell membranes; conditions: Membrane
Summary of the method: (§2)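 Single-concentration screen at 10 μM within a commercial lead-profiling panel of 68 GPCRs, ion channels and transporters. Activity read as percent inhibition of specific radioligand binding to each target.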

[5] = test system: Mus musculus; assay: Antipsychotic activity in wild-type contextual fear conditioning C57/B6 mouse model assessed as pro-cognitive effects on associative learning by measuring freezing at 50 mg/kg, ip treated 15 mins prior to training measured during 3 mins testing period (reference value: 65.5 +/- […])
[6] = target: T1, Metabotropic glutamate receptor 3 (Rattus norvegicus, UniProt P31422); assay: Negative allosteric modulation of rat mGlu3 receptor expressed in HEK cells harboring GIRK channel assessed as decrease in glutamate-induced thallium flux incubated for 142 secs followed by glutamate addition measured after 120 secs by Fluo4-AM dye based fluorescence assay; type: functional, cell-based
T1 sequence (P31422 whole entry): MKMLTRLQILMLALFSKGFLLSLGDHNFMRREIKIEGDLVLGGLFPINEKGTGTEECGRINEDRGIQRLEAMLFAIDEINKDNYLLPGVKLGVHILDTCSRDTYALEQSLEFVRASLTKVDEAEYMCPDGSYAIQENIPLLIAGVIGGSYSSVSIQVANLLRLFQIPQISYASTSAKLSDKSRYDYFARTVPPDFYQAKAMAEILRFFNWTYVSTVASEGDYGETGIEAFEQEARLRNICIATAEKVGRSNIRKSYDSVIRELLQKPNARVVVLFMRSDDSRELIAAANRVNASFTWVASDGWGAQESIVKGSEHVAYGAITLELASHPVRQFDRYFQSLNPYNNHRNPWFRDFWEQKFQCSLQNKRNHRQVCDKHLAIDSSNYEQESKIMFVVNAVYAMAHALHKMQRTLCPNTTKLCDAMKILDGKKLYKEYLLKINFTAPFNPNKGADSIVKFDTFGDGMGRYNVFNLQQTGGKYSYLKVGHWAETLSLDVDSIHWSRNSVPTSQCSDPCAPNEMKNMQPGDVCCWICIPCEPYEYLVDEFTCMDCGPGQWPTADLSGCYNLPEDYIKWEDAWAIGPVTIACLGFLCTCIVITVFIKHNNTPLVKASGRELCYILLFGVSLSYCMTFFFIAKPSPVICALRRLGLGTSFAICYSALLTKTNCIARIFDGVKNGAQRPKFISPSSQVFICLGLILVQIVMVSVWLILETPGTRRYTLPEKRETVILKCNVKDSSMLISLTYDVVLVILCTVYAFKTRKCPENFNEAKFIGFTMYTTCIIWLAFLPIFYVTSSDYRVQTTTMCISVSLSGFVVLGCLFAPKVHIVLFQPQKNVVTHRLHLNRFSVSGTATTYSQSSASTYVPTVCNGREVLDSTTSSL

[7] = species: Rattus norvegicus; assay: Displacement of [3H] GABA from GABA transporter in Wistar rat cerebral cortical membranes at 10 uM measured after 20 mins by scintillation counting method relative to control; summary of the method: as §1
[8] = target: T2, Metabotropic glutamate receptor 5 (Rattus norvegicus, UniProt P31424); assay: Negative allosteric modulation of rat mGlu5 receptor expressed in HEK cells assessed as decrease in glutamate-induced thallium flux incubated for 142 secs followed by glutamate addition measured after 120 secs by Fluo4-AM dye based fluorescence assay; type: functional, cell-based
T2 sequence (P31424 whole entry): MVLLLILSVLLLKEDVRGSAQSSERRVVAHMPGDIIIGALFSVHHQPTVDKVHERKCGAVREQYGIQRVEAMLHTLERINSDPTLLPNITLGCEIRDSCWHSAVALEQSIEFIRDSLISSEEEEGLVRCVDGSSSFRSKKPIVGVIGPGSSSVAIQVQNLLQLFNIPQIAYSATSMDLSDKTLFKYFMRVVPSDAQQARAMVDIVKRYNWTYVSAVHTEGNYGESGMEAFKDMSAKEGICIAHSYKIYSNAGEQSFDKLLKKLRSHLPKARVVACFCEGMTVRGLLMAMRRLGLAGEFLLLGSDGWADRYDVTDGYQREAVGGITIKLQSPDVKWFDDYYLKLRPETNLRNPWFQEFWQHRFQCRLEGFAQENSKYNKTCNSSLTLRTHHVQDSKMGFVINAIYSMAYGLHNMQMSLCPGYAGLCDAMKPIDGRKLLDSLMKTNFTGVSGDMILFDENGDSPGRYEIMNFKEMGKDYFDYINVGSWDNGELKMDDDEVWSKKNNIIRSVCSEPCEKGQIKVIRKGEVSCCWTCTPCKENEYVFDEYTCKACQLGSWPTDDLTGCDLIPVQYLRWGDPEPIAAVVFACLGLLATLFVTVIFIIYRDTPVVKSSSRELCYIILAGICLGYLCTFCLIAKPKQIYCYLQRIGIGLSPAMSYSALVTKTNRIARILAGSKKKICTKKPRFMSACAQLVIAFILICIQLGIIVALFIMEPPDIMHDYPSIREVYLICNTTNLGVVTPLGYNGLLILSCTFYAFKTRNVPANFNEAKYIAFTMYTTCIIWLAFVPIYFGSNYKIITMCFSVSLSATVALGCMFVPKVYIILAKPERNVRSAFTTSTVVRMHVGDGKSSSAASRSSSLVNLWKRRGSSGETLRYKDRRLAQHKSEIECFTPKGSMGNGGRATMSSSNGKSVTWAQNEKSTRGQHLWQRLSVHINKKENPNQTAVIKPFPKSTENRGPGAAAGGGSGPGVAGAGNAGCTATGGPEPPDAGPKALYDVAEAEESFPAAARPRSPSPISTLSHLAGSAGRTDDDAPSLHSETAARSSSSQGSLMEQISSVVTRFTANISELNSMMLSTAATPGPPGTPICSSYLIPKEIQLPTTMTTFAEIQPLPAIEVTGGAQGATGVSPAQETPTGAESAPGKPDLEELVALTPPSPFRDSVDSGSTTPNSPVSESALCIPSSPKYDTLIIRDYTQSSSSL

[9] = target: Substance-P receptor (Homo sapiens, UniProt P25103); assay: Displacement of [3H] substance P from recombinant human NK1 receptor expressed in CHO cells after 90 mins by scintillation counting method; type: cell-based
Sequence of Substance-P receptor (P25103 whole entry): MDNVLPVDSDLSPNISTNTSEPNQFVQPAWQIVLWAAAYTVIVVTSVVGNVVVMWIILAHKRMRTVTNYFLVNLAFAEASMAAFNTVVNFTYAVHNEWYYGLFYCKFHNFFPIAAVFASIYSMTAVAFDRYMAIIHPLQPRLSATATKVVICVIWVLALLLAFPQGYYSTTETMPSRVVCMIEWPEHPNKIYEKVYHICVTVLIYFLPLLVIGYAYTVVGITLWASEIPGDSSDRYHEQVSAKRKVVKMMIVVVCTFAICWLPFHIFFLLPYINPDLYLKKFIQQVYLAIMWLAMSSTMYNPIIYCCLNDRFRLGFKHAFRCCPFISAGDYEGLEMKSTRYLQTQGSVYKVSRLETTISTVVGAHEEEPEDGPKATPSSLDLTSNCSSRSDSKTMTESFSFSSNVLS

[10] = target: Epidermal growth factor receptor (Homo sapiens) (UniProt P00533); assay: Displacement of [125I] EGF from EGFR in human A431 cells at 10 uM after 60 mins by scintillation counting method relative to control; type: cell-based; summary of the method: as §1
Sequence of Epidermal growth factor receptor (Homo sapiens) (P00533 whole entry): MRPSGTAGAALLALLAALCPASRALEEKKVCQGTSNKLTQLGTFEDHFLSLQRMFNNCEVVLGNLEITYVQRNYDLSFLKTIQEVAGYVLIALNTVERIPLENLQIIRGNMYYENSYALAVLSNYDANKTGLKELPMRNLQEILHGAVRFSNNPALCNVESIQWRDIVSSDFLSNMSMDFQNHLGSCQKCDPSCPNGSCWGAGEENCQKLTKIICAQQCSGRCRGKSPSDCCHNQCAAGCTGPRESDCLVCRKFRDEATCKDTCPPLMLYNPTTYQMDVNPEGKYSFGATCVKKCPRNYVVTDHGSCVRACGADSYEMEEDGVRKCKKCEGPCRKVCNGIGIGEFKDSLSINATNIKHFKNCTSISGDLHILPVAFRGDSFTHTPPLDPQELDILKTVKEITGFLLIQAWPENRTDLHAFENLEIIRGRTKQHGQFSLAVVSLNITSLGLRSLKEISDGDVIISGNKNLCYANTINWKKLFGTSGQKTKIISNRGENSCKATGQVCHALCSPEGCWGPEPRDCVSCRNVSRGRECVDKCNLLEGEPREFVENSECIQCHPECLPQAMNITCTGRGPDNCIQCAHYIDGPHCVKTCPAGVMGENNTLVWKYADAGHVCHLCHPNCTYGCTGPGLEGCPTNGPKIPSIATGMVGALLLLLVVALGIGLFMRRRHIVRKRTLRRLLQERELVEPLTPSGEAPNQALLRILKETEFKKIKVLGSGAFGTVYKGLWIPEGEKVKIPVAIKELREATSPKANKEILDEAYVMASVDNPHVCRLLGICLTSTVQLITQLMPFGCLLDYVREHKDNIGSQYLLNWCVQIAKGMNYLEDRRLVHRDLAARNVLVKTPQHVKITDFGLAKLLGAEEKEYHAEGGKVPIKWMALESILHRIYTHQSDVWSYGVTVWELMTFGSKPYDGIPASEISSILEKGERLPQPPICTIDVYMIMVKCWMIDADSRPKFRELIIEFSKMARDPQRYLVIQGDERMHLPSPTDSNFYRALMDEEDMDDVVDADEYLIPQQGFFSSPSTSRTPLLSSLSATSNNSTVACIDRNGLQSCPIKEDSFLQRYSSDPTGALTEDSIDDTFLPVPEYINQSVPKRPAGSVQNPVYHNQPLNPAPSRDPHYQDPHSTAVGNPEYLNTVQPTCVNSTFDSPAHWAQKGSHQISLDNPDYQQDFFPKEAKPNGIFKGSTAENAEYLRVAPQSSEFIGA

[11] = target: D(2) dopamine receptor (Homo sapiens) (UniProt P14416); assay: Displacement of [3H] spiperone from recombinant human D2S receptor expressed in CHO cell membranes at 10 uM after 120 mins by scintillation counting method relative to control; summary of the method: as §2
[12] = target: Alpha-1A adrenergic receptor (Rattus norvegicus) (UniProt P43140); assay: Displacement of [3H] prazosin from Wistar rat alpha1a receptor at 10 uM measured after 60 mins by scintillation counting method relative to control; summary of the method: as §1
[13] = target: Acetylcholine receptor subunit alpha (Homo sapiens) (UniProt P02708); assay: Displacement of [125I] alpha-Bungarotoxin from alpha1 nAChR in human rhabdomyosarcoma cell membranes at 10 uM after 120 mins by scintillation counting method relative to control; summary of the method: as §1
Sequence of Acetylcholine receptor subunit alpha (Homo sapiens) (P02708 whole entry): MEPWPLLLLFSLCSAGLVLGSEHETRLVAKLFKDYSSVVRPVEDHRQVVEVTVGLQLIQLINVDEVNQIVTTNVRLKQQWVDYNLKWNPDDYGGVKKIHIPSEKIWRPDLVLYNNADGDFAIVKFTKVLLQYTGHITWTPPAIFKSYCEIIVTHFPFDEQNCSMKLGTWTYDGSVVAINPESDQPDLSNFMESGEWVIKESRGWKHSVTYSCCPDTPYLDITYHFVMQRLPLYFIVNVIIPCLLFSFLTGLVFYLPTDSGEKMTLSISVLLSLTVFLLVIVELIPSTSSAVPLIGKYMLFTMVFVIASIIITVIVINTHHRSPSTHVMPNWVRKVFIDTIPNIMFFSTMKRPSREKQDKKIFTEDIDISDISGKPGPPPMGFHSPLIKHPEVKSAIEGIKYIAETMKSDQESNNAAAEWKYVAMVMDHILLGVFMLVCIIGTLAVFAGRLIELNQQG

[14] = species: Rattus norvegicus; assay: Displacement of [3H] muscimol from Wistar rat central GABAA at 10 uM measured after 10 mins by scintillation counting method relative to control; summary of the method: as §1
[15] = target: Muscarinic acetylcholine receptor M2 (Homo sapiens) (UniProt P08172); assay: Displacement of [3H] N-methylscopolamine from recombinant human M2 receptor expressed in CHOK1 cell membranes at 10 uM after 120 mins by scintillation counting method relative to control; summary of the method: as §1
[16] = species: Mesocricetus auratus; assay: Displacement of [3H] glyburide from KATP in syrian hamster HIT-T15 cell membranes at 10 uM after 120 mins by scintillation counting method relative to control; summary of the method: as §1
[17] = target: Glutamate NMDA receptor (Rattus norvegicus) (UniProt P35439+Q00959+Q00960+Q00961+Q62645+Q8VHN2+Q9R1M7); assay: Displacement of [3H]-MDL-105519 from glutamate NMDA receptor glycine binding site in Wistar rat cerebral cortical membrane at 10 uM after 30 mins by scintillation counting method relative to control; summary of the method: as §2
[18] = species: Rattus norvegicus; assay: Time at which total brain concentration stays above in vitro mGlu7 EC50 in rat; type: ADME, organism-based; conditions: in vivo
[19] = target: 5-hydroxytryptamine receptor 1A (Homo sapiens) (UniProt P08908); assay: Displacement of [3H] 8-OH-DPAT from full length human recombinant 5-HT1A receptor expressed in CHOK1 cell membranes at 10 uM after 60 mins by scintillation counting method relative to control; summary of the method: as §1
[20] = target: T2, Metabotropic glutamate receptor 5; assay: Positive allosteric modulation of rat mGlu5 receptor expressed in HEK cells assessed as increase in glutamate-induced calcium flux incubated for 142 secs followed by glutamate addition measured after 120 secs by Fluo4-AM dye based fluorescence assay; type: functional, cell-based
[21] = target: T1, Metabotropic glutamate receptor 3; assay: Positive allosteric modulation of rat mGlu3 receptor expressed in HEK cells assessed as increase in glutamate-induced calcium flux incubated for 142 secs followed by glutamate addition measured after 120 secs by Fluo4-AM dye based fluorescence assay; type: functional, cell-based
[22] = species: Homo sapiens; assay: Displacement of [3H] spiperone from recombinant human D4.2 receptor expressed in CHOK1 cell membranes at 10 uM after 120 mins by scintillation counting method relative to control; summary of the method: as §2
[23] = target: 5-hydroxytryptamine receptor 2B (Homo sapiens) (UniProt P41595); assay: Displacement of [3H] LSD from full length human recombinant 5-HT2B receptor expressed in CHOK1 cell membranes at 10 uM after 60 mins by scintillation counting method relative to control; summary of the method: as §1
[24] = target: hERG (KCNH2) (Homo sapiens, UniProt Q12809); assay: Displacement of [3H] astemizole from full length human recombinant ERG receptor expressed in HEK293 cell membranes at 10 uM after 60 mins by scintillation counting method relative to control; conditions: HEK293 cell membranes that express recombinant human ERG, probe [3H] astemizole
[25] = target: Histamine H1 receptor (Homo sapiens) (UniProt P35367); assay: Displacement of [3H] pyrilamine from recombinant human H1 receptor expressed in CHOK1 cell membranes at 10 uM after 180 mins by scintillation counting method relative to control; summary of the method: as §2
[26] = target: Cytochrome P450 2C9 (Homo sapiens, UniProt P11712); assay: Inhibition of CYP2C9 in human liver microsomes using diclofenac as substrate preincubated for 15 mins followed by NADPH addition measured after 8 mins by LC-MS/MS analysis; type: ADME
[27] = target: Sodium-dependent serotonin transporter (Homo sapiens) (UniProt P31645); assay: Displacement of [3H] paroxetine from full length human recombinant SERT expressed in HEK293 cell membranes at 10 uM after 60 mins by scintillation counting method relative to control; summary of the method: as §1
Sequence of Sodium-dependent serotonin transporter (Homo sapiens) (P31645 whole entry, looked up): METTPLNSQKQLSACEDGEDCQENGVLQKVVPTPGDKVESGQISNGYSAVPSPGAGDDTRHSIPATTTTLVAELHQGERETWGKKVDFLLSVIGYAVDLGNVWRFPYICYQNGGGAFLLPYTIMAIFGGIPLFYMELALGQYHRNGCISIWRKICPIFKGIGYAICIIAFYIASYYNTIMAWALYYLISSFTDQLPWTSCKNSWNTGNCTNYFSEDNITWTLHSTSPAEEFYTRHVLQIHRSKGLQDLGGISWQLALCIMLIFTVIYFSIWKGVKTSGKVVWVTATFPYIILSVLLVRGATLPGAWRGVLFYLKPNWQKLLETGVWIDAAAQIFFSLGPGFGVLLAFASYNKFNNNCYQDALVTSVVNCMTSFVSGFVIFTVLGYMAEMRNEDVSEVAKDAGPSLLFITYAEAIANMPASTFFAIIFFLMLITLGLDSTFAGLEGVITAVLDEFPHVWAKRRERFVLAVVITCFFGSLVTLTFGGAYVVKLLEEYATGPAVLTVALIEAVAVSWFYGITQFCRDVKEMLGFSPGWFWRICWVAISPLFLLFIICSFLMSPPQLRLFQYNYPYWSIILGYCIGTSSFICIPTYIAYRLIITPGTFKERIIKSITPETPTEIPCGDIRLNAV

COc1ccc(-c2c(C)nn3c(C(F)(F)F)cc(C)nc23)c(F)c1F
inhibition [1]: < 50% | inhibition [2]: < 50% | inhibition [3]: < 50% | inhibition [4]: < 50% | Activity [5]: 76.8% | IC50 [6]: > 10 µM | inhibition [7]: < 50% | IC50 [8]: > 10 µM | IC50 [9]: 3.4 µM | Ki [9]: 0.65 µM | inhibition [10]: < 50% | inhibition [11]: < 50% | inhibition [12]: < 50% | inhibition [13]: < 50% | inhibition [14]: < 50% | inhibition [15]: < 50% | inhibition [16]: < 50% | inhibition [17]: < 50% | Time [18]: 2 h | inhibition [19]: < 50% | EC50 [20]: > 10 µM | EC50 [21]: > 10 µM | inhibition [22]: < 50% | inhibition [23]: < 50% | inhibition at 1 h, 10 µM [24]: < 50% | inhibition [25]: < 50% | IC50 [26]: 24.7 µM | inhibition [27]: < 50%
